Experimental findings from paper PMC3932990 (Journal of medicinal chemistry, 2013) are described below.

Experiment [1] concerns the target T1, RPA70N (Homo sapiens, UniProt P27694). Put plainly: NMR-based titration, binding to RPA70N. The settings on record: linked compound vs fragments.
Experiment [2] deals with T1, RPA70N. Put plainly: ATRIP-based FPA competition assay. Type of experiment: binding. As to conditions: from FPA-derived Kd. The procedure, abridged: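 Competitive fluorescence polarization anisotropy. Buffer: 50 mM HEPES, 75 mM NaCl, 5 mM DTT, pH 7.5, 5% DMSO. Test compound run as 10-point 3-fold series, 500–0.025 µM final. 4-parameter logistic IC50 converted to Kd.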

Where only a bound is given, the exact number is not on record here.

Turning to `Cc1cccc(-n2nc(C(=O)O)cc2-c2ccc(OCc3ccc(-c4ccc(C(=O)O)o4)cc3)cc2)c1` [compound 7, 5-(4-((4-(5-Carboxyfuran-2-yl)benzyl)oxy)phenyl)-1-(m-tolyl)-1H-pyrazole-3-carboxylic acid], the “increase in affinity with respect to the starting fragments” value in experiment [1] is given as > 20 fold.

Turning to `O=C(O)c1cc(-c2ccc(CNC(=O)c3ccc(-c4ccc(C(=O)O)o4)cc3Cl)cc2)n(-c2ccc(Cl)c(Cl)c2)n1` [compound 22, 5-(4-((4-(5-Carboxyfuran-2-yl)-2-chlorobenzamido)methyl)phenyl)-1-(3,4-dichlorophenyl)-1H-pyrazole-3-carboxylic acid], the “ligand efficiency (LE)” value in experiment [2] is listed as 0.18.

On to `O=C(O)c1cc(-c2ccc(CNC(=S)c3ccc(-c4ccc(C(=O)O)o4)cc3Cl)cc2)n(-c2ccc(Cl)c(Cl)c2)n1` [compound 8, 5-(4-((4-(5-Carboxyfuran-2-yl)-2-chlorophenylthioamido)methyl)phenyl)-1-(3,4-dichlorophenyl)-1H-pyrazole-3-carboxylic acid], for which the “ligand efficiency (LE)” value in experiment [2] turned out to be 0.23.
